# From ChEMBL document CHEMBL1649518, “Safety and outcomes of open-label deferasirox iron chelation therapy for mucormycosis” (Antimicrob Agents Chemother, 2009)
# Tests used:
# Format in all cases: organism-based
# Design in all cases: route oral
# Conditions in all cases: in vivo, 336 h
# Homo sapiens [1] = test: Toxicity in patient with mucormycosis assessed as creatinine level at 5 to 20 mg/kg/day, po for 14 days (reference value: 1.6 mg/dl)
# Outline: (§1)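 Open-label deferasirox given to patients with mucormycosis. One patient with coexisting hepatic disease received 5 mg/kg of body weight/day for 20 days. Laboratory values were reported as medians (interquartile range) at diagnosis, at start of deferasirox, at end of deferasirox, and at a final time point.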
# Homo sapiens [2] = test: Toxicity in patient with mucormycosis assessed as blood urea nitrogen level at 5 to 20 mg/kg/day, po for 14 days (reference value: 34 mg/dl); outline: as §1
# Homo sapiens [3] = test: Toxicity in patient with mucormycosis assessed as absolute neutrophil count at 5 to 20 mg/kg/day, po for 14 days (reference value: 5.2/uL); outline: as §1
# Homo sapiens [4] = test: Toxicity in patient with mucormycosis assessed as alkaline phosphatase level at 5 to 20 mg/kg/day, po for 14 days (reference value: 126 U/l); outline: as §1
# Homo sapiens [5] = test: Toxicity in patient with mucormycosis assessed as WBC count at 5 to 20 mg/kg/day, po for 14 days (reference value: 8.1/uL); outline: as §1
# Homo sapiens [6] = test: Toxicity in patient with mucormycosis assessed as alanine transaminase level at 5 to 20 mg/kg/day, po for 14 days (reference value: 21 U/l); outline: as §1
# Homo sapiens [7] = test: Toxicity in patient with mucormycosis assessed as hemoglobin level at 5 to 20 mg/kg/day, po for 14 days (reference value: 9 mg/dl); outline: as §1
# Homo sapiens [8] = test: Toxicity in patient with mucormycosis assessed as platelet count at 5 to 20 mg/kg/day, po for 14 days (reference value: 217/uL); outline: as §1
# Homo sapiens [9] = test: Toxicity in patient with mucormycosis assessed as glucose level at 5 to 20 mg/kg/day, po for 14 days (reference value: 131 mg/dl); outline: as §1
# Homo sapiens [10] = test: Toxicity in patient with mucormycosis assessed as total bilirubin level at 5 to 20 mg/kg/day, po for 14 days (reference value: 0.8 mg/dl); outline: as §1
# Homo sapiens [11] = test: Toxicity in patient with mucormycosis assessed as aspartate transaminase level at 5 to 20 mg/kg/day, po for 14 days (reference value: 27 U/l); outline: as §1
smiles,measurement,setting,value
O=C(O)c1ccc(-n2nc(-c3ccccc3O)nc2-c2ccccc2O)cc1 [DEFERASIROX],Activity,Homo sapiens [1],1.9 mg/dL
same,Activity,Homo sapiens [2],43 mg/dL
same,Activity,Homo sapiens [3],5.4 10^3 cells/µL
same,Activity,Homo sapiens [4],314 U/L
same,Activity,Homo sapiens [5],10.8 10^3 cells/µL
same,Activity,Homo sapiens [6],49 U/L
same,Activity,Homo sapiens [7],9 g/dL
same,Activity,Homo sapiens [8],199 10^3 cells/µL
same,Activity,Homo sapiens [9],104 mg/dL
same,Activity,Homo sapiens [10],0.6 mg/dL
same,Activity,Homo sapiens [11],28 U/L
